Data set [1] concerns TNF-α secretion by LPS-stimulated THP-1 cells. The experiment in a line: TNF-α secretion assay in LPS-stimulated THP-1 cells. The conditions noted are these: for Suppression of TNF-α secretion (in words): 50 μg/ml, Figure 2; for inhibition at 100 µg/mL: Homo sapiens, THP-1, read-out: % Inhibition of TNF-α secretion. The data set is classed as cell-based, human. In short, it runs like this: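 THP-1 cells (RPMI-1640 with 0.05 mM 2-mercaptoethanol, 2 mM glutamine, 10% FBS) plated in log phase at 4 × 10^5/well. After 24 h, 50 nM PMA is added with test compound; after 24 h more, medium is replaced with compound-only medium. After 24 h, LPS 10 μg/ml is added, supernatants taken at 2 h, and human TNF-α measured by ELISA against the kit standard curve. Run in triplicate; % inhibition.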

Data set [2] relates to LPS-induced lethality in mice. The experiment in a line: LPS-induced endotoxic shock model. Format: in vivo. The conditions noted are these: for Protection from lethal dose of LPS (mortality/morbidity): 40 mg/kg ip pretreatment, 24 h observation. In short, it runs like this:
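C57 mice (8–12 weeks, 20–25 g, n = 8) get test compound i.p., then immediately a lethal i.p. LPS challenge. D-galactosamine (40 μg/g, as 4 μg/μL in DMSO) and E. coli LPS (0.25 μg/mouse, in 0.1 mL PBS with 1% BSA) are injected i.p. Controls get DMSO, then LPS. Mortality and morbidity are checked hourly for 24 h.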

A further data set relates to LITAF. The experiment in a line: Western blot of LITAF expression in cells. The data set is classed as cell-based. The note with it: Figure 6.
The subject of data set [3] is TNF-α release from NIH3T3 cells. The conditions noted are these: cited from earlier work.
For the next data set, the system named is TNF-α release in mice. The conditions noted are these: cited from earlier work.
In the next data set the test system is THP-1 cells. The data set can be described thus: Cytotoxicity. The data set is classed as cell-based, human. The conditions noted are these: at concentrations active in the TNF-α secretion assay.
Data set [4] concerns DYRK1A (dual-specificity tyrosine-phosphorylated and regulated kinase 1A). The conditions noted are these: kinase selectivity screening; cited from earlier work.
The subject of a further data set is IκB kinase (IKK). The conditions noted are these: kinase selectivity screening; cited from earlier work.
Data set [5] deals with PRAK (p38-regulated/activated kinase). The note with it: kinase selectivity screening; cited from earlier work.
A further data set has as its system Aurora B. The note with it: kinase selectivity screening; cited from earlier work.
The test system of data set [6] is MAPKAP-K3 (MAPK-activated protein kinase 3). The conditions noted are these: kinase selectivity screening; cited from earlier work.
The next data set can be described thus: Solubility. The data set is classed as physicochemical.
Data set [7] in a line: Preliminary pharmacokinetic evaluation. The conditions noted are these: for half-life: mouse, in vivo. Format: in vivo, mice.
The nature of data set [8]: Chemical stability in aqueous buffer. The data set is classed as physicochemical.
A further data set concerns Caco-2. The data set can be described thus: Caco-2 permeability. The data set is classed as in vitro ADME.
A further data set is described as follows: Mouse plasma stability. Format: in vitro ADME.

Results on eight compounds are retold here after publication PMC2754715 (Chemical biology & drug design, 2009).

Where only a bound is given, the exact number is not on record here.

Usually inhibition stands for the change of the read-out against control, counted positive when it falls. In general, solubility refers to the dissolved amount per volume that the medium holds. A high value points to much dissolved substance. As a reminder, the half-life is the time needed for the level to fall by half in the phase considered.

In the case of `COC1=CC(=O)O[C@@H](/C=C/c2ccc3c(c2)OCO3)C1` [Compound 4, methysticin], in data set [1], the “Suppression of TNF-α secretion (in words)” value (shortened to “Suppression … (in words)”) was “essentially inactive” and the inhibition at 100 µg/mL came out at 43%. The “Suppression … (in words)” value in data set [1] (listed as methysticin) is listed as “inactivity”.

As to `COC1=CC(=O)O[C@@H](CCc2ccc3c(c2)OCO3)C1` [Compound 3, dihydromethysticin], in data set [1], the “Suppression … (in words)” value was “essentially inactive” and the inhibition at 100 µg/mL worked out at 37%. The “Suppression … (in words)” value in [1] (listed as dihydromethysticin) was “inactivity”.

As to `COc1cc2c(cc1O)CC[n+]1cc3c(OC)c(OC)ccc3cc1-2.[I-]` [Jatrorrhizine iodide], the “Protection from lethal dose of LPS (mortality/morbidity)” value (from here on “Protection … (mortality/morbidity)”) in data set [2] was “render mice immune to endotoxic shock-mediated death”. Further, the “Health of surviving animals” value in data set [2] (40 mg/kg ip, after 24h) was “poor health”.

In the case of `COC1=CC(=O)OC(c2ccc(-c3ccccc3)cc2)C1` (stereo not drawn) [Compound 15, 6-(Biphenyl-4-yl)-4-methoxy-5,6-dihydro-2H-pyran-2-one], the inhibition at 100 µg/mL in data set [1] is -9%.

With `COC(=O)/C=C(\CC(O)c1ccc(-c2ccccc2)cc1)OC` (stereo not drawn) [Compound 16, (E)-Methyl 5-(biphenyl-4-yl)-5-hydroxy-3-methoxypent-2-enoate], the LITAF expression result in the data set on LITAF was “nearly ablated LITAF expression”. In addition, in data set [1], the “Suppression of TNF-α secretion” value is given as not below 50% and the inhibition at 100 µg/mL amounted to 58%. Also, the “Dose response of TNF-α secretion suppression” value in data set [1] (Figure 5) is given as “dose-responsive manner”.

As for `COC1=CC(=O)O[C@@H](CCc2ccccc2)C1` [Compound 2, dihydrokavain], in [3], the “Inhibition of TNF-α release (in words)” value is reported as “lower activity”. Further, in data set [2] (40 mg/Kg ip pretreatment), the “Survival rate at 24 h” value is reported as 30%. In addition, in data set [2] (40 mg/Kg ip, animals that died), the “Delay in time of death compared to vehicle treated animals” value was “about a two hour delay”. Moreover, the “Protection … (mortality/morbidity)” value in data set [2] was “only partially protected”. For the same compound, the “Inhibition of TNF-α release in mice (in words)” value in the data set on TNF-α release in mice is recorded as “most potent inhibitor”. In data set [1], the “Suppression … (in words)” value is “reproducibly active”. The “% Inhibition of TNF-α secretion” value in data set [1] (LPS-treated THP-1 cells, 100 μg/ml, replicates in parentheses) was 95 (3) %. For the same compound, the Cytotoxicity result in the data set on THP-1 cells is “did not show any cytotoxicity”.

With `COc1ccc(C=CC(=O)c2c(O)cc(OC)cc2OC)cc1` [Compound 8, flavokavain A], in [4], the “Inhibition of DYRK1A” value is given as “inhibits”. The “Inhibition of IKK” value with IκB kinase (IKK) is recorded as “inhibits”. In addition, the “Inhibition of PRAK” value in data set [5] is reported as “inhibits”. Also, the “Inhibition of Aurora B” value in the data set on Aurora B is given as “inhibits”. In addition, in [6], the “Inhibition of MAPKAP-K3” value is given as “inhibits”.

As for `COC1=CC(=O)O[C@@H](/C=C/c2ccccc2)C1` [Compound 1, kavain], in the data set on LITAF, the LITAF expression entry is “evidently do not”. Also, the solubility in “Solubility” (PBS buffer, pH 7, aqueous buffer) was more than 500 µM. Further, in the data set “Solubility” (pH 7), the “Solubility (in words)” value is on record as “highly soluble”. Moreover, the “Clearance (in words)” value in [7] (following dosing, mice) is given as “rapidly cleared”. For the same compound, in data set [7] (iv, 1 mg/kg), the half-life is less than 15 min. In data set [7] (po, 10 mg/kg), this compound came in with a half-life of less than 40 min. Further, in [8] (aqueous buffer), the “Chemical stability (in words)” value is “good chemical stability”. The “Chemical Stability, degradation” value in data set [8] (at 1 hr, pH=7) is reported as <10% degradation at 1 hr, pH=7. Besides, the “Protection … (mortality/morbidity)” value in data set [2] is on record as “no mortality or overt morbidity observed for at least 24 hours”. In [1], the “Suppression … (in words)” value is recorded as “reproducibly active” and the inhibition at 100 µg/mL stood at 98%. Further, the Cytotoxicity entry in the data set on THP-1 cells is “did not show any cytotoxicity”. In the data set on Caco-2, the “Caco-2 permeability, Papp(B→A)/Papp(A→B)” value is listed as “Papp(B→A)/Papp(A→B)=0.7”. Also, the “Cell permeability (in words)” value in the data set with Caco-2 (Caco-2 assay) is “high level of cell permeability”. Also, the “Mouse plasma stability, remaining” value in “Mouse plasma stability” (at 2h, 5 μM dose) is on record as 99% remaining at 2h (5 μM dose). The “Stability in plasma (in words)” value in “Mouse plasma stability” (mouse plasma) is “good chemical stability”.
